Reference: ChEMBL document CHEMBL1152636, “Synthesis and biological evaluation of 14-(aminoalkyl-aminomethyl)aromathecins as topoisomerase I inhibitors: investigating the hypothesis of shared structure-activity relationships” (2009)
Active and inactive are the calls of the source. No cut-off for these calls is given here.

Experiments:
UACC-62 = test: Cytotoxicity against human UACC62 cells; format: functional
In short: (§1)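 NCI ~60 human tumor cell line screen; after a single-dose pass at 10−5 M, selected compounds run at five concentrations from 10−8 to 10−4 M; GI50 reported per cell line.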

SN12C = test: Cytotoxicity against human SN12C cells; format: functional; in short: as §1
HOP-62 = test: Cytotoxicity against human HOP62 cells; format: functional; in short: as §1
HCT-116 = test: Cytotoxicity against human HCT116 cells; format: functional; in short: as §1
SF-539 = test: Cytotoxicity against human SF539 cells; format: functional; in short: as §1
MDA-MB-435 = test: Cytotoxicity against human MDA-MB-435 cells; format: functional; in short: as §1
DU-145 = test: Cytotoxicity against human DU145 cells; format: functional; in short: as §1
OVCAR-3 = test: Cytotoxicity against human OVCAR-3 cells; format: functional; in short: as §1
[1] = target: T1, DNA topoisomerase 1 (Homo sapiens) (UniProt P11387); test: Inhibition of human DNA topoisomerase 1 assessed as induction of enzyme-dependent DNA cleavage relative to 1 uM camptothecin
T1 sequence (whole entry): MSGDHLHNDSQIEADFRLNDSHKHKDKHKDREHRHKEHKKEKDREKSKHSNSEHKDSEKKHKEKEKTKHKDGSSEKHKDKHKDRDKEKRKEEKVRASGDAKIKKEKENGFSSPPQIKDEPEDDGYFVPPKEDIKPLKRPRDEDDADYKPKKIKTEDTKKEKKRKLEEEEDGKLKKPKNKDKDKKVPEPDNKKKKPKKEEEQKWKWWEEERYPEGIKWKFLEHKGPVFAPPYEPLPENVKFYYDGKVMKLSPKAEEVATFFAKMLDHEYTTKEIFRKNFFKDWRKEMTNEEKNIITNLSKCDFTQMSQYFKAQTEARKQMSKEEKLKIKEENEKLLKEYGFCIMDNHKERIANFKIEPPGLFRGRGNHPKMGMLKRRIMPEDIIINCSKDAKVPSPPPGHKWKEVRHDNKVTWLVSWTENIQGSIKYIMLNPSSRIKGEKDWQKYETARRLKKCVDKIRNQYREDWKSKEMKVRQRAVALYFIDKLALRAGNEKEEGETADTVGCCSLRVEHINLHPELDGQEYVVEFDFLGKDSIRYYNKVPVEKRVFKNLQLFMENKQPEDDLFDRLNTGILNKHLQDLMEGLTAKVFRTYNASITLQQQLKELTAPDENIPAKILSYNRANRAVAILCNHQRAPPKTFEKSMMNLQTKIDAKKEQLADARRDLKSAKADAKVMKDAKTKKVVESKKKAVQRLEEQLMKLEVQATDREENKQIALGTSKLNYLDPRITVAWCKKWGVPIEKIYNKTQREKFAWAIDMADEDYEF

[2] = Induction of cell growth in human NCI60 cell sat 10 uM; format: functional

| Compound | GI50 (UACC-62) | GI50 (SN12C) | GI50 (HOP-62) | GI50 (HCT-116) | GI50 (SF-539) | GI50 (MDA-MB-435) | GI50 (DU-145) | GI50 (OVCAR-3) | inhibition [1] | Activity [2] |
| --- | --- | --- | --- | --- | --- | --- | --- | --- | --- | --- |
| CC[C@@]1(O)C(=O)OCc2c1cc1n(c2=O)Cc2cc3ccccc3nc2-1 [CAMPTOTHECIN] | 10 nM | 20 nM | 10 nM | 30 nM | 10 nM | 40 nM | 10 nM |  |  |  |
| NCCCCCNCc1c2c(nc3ccccc13)-c1cc3ccccc3c(=O)n1C2 | 1900 nM | 3200 nM | 2600 nM | 3200 nM | 7200 nM | 12600 nM | 1100 nM | 8100 nM | 25% |  |
| NCCCCCCCCCCCNCc1c2c(nc3ccccc13)-c1cc3ccccc3c(=O)n1C2 |  |  |  |  |  |  |  |  | inactive |  |
| NCCCCCCCCCNCc1c2c(nc3ccccc13)-c1cc3ccccc3c(=O)n1C2 |  |  |  |  |  |  |  |  | 25% |  |
| NCCCCCCNCc1c2c(nc3ccccc13)-c1cc3ccccc3c(=O)n1C2 | 2000 nM | 510 nM | 1200 nM | 630 nM | 740 nM | 1500 nM | 330 nM | 1400 nM | 50% |  |
| NCCNCc1c2c(nc3ccccc13)-c1cc3ccccc3c(=O)n1C2 | 12600 nM | 1500 nM | 1400 nM | 1500 nM | 8300 nM | 11000 nM | 1400 nM | 1700 nM | 75% |  |
| NCCCNCc1c2c(nc3ccccc13)-c1cc3ccccc3c(=O)n1C2 | 4800 nM | 2100 nM | 9800 nM | 1500 nM | 4900 nM | 6800 nM | 1100 nM | 1400 nM | 50% |  |
| NCCCCCCCCNCc1c2c(nc3ccccc13)-c1cc3ccccc3c(=O)n1C2 | 1800 nM | 1800 nM | 2800 nM | 1800 nM | 1900 nM | 3100 nM | 1100 nM | 2500 nM | 25% |  |
| Cl.NCCCCCCCCCCNCc1c2c(nc3ccccc13)-c1cc3ccccc3c(=O)n1C2 |  |  |  |  |  |  |  |  | inactive | 30% |
| NCCCCCCCCCCCCNCc1c2c(nc3ccccc13)-c1cc3ccccc3c(=O)n1C2 | 1900 nM | 2500 nM | 6500 nM | 2000 nM | 1800 nM | 1700 nM | 2000 nM | 1900 nM | inactive |  |
| NCCCCNCc1c2c(nc3ccccc13)-c1cc3ccccc3c(=O)n1C2 |  |  |  |  |  |  |  |  | 75% |  |
| O=c1c2ccccc2cc2n1Cc1cc3ccccc3nc1-2 [ROSETTACIN] |  | > 100000 nM |  |  |  |  | > 100000 nM |  |  |  |
| COc1cc2c3c(n(C)c(=O)c2cc1OC)-c1cc2c(cc1C3=O)OCO2 | 4200 nM | 68000 nM | 1300 nM | 35000 nM | 41000 nM | 96000 nM | 37000 nM |  |  |  |
| COc1cc2c3c(n(CCCNCCO)c(=O)c2cc1OC)-c1cc2c(cc1C3=O)OCO2 [LMP-744] | 30 nM | < 10 nM | 20 nM | 100 nM | 40 nM | 790 nM | < 10 nM | 500 nM | Active |  |
| NCCCCCCCNCc1c2c(nc3ccccc13)-c1cc3ccccc3c(=O)n1C2 |  |  |  |  |  |  |  |  | 50% |  |
